# Measurements taken from ChEMBL document CHEMBL3414503, “Distinct novel quinazolinone exhibits selective inhibition in MGC-803 cancer cells by dictating mutant p53 function” (Eur J Med Chem, 2015).
# What was measured:
# Format in all cases: functional, cell-based
# MGC-803 = assay: Cytotoxicity against human MGC803 cells assessed as cell viability after 48 hrs by MTT assay; settings: MGC-803, 48 h
# Summary of the method: (§1)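 Cells were trypsinized, seeded in 96-well plates at 2 × 10³ cells/well and grown for 24 h. Medium was then replaced with compound solutions (in DMSO, range from 0.1) for 48 h, and viability was read by MTT. Cancer lines were grown in RPMI 1640 + 10% FCS. IC50 from 3 independent experiments, each in triplicate.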
# A-375 = assay: Cytotoxicity against human A375 cells assessed as cell viability after 48 hrs by MTT assay; settings: A-375, 48 h; summary of the method: as §1
# HepG2 = assay: Cytotoxicity against human HepG2 cells assessed as cell viability after 48 hrs by MTT assay; settings: HepG2, 48 h; summary of the method: as §1
# NCI-H460 = assay: Cytotoxicity against human NCI-H460 cells assessed as cell viability after 48 hrs by MTT assay; settings: NCI-H460, 48 h; summary of the method: as §1
SMILES,IC50 (MGC-803) [µM],IC50 (A-375) [µM],IC50 (HepG2) [µM],IC50 (NCI-H460) [µM]
CCCCn1c(/C=C/c2cccc(O)c2)nc2ccccc2c1=O,> 20,> 20,> 20,> 20
CN(C)CCCn1c(/C=C/c2ccc([N+](=O)[O-])cc2)nc2cc(Cl)ccc2c1=O,8.28,10.3,7.41,5.55
CN(C)CCCn1c(/C=C/c2ccccc2Br)nc2ccccc2c1=O,14.6,8.41,5.06,6.54
CN(C)CCn1c(/C=C/c2ccc3c(c2)OCO3)nc2ccccc2c1=O,> 20,> 20,> 20,> 20
CN(C)CCn1c(/C=C/c2cccc(O)c2)nc2ccccc2c1=O,> 20,> 20,> 20,> 20
COc1ccc(/C=C/c2nc3cc(Cl)ccc3c(=O)n2CCCN(C)C)cc1OC,> 20,> 20,> 20,> 20
COc1cc2nc(/C=C/c3cccc([N+](=O)[O-])c3)n(CCCN(C)C)c(=O)c2cc1OC,,> 20,,
CN(C)CCCn1c(/C=C/c2ccccc2Br)nc2cc(Cl)ccc2c1=O,12.6,13.1,8.1,7.49
CCCCn1c(/C=C/c2ccc3c(c2)OCO3)nc2ccccc2c1=O,> 20,> 20,> 20,> 20
CCCCn1c(/C=C/c2ccc(F)cc2)nc2ccccc2c1=O,> 20,> 20,> 20,> 20
CN(C)CCn1c(/C=C/c2ccc(Cl)cc2)nc2ccccc2c1=O,> 20,> 20,> 20,> 20
CN(C)CCCn1c(/C=C/c2ccc(F)cc2)nc2cc(Cl)ccc2c1=O,> 20,> 20,> 20,> 20
COc1cc2nc(/C=C/c3ccccc3Br)n(CCCN(C)C)c(=O)c2cc1OC,,> 20,,
CN(C)CCn1c(/C=C/c2ccccc2Br)nc2ccccc2c1=O,> 20,> 20,> 20,> 20
CN(C)CCCn1c(/C=C/c2ccc(Cl)cc2)nc2ccccc2c1=O,> 20,> 20,> 20,> 20
CN(C)CCn1c(/C=C/c2cccc([N+](=O)[O-])c2)nc2ccccc2c1=O,> 20,> 20,> 20,> 20
COc1cc2nc(/C=C/c3cccc(O)c3)n(CCCN(C)C)c(=O)c2cc1OC,,> 20,,
COc1cc2nc(/C=C/c3ccc4c(c3)OCO4)n(CCCN(C)C)c(=O)c2cc1OC,,> 20,,
CCCCn1c(/C=C/c2ccc(Cl)cc2)nc2ccccc2c1=O,> 20,> 20,> 20,> 20
CN(C)CCn1c(/C=C/c2ccc([N+](=O)[O-])cc2)nc2ccccc2c1=O,> 20,> 20,> 20,> 20
